Results gathered from unrelated publications.
Each line is one published result; the experiments were not run side by side.
PTGS1: Prostaglandin G/H synthase 1 (PTGS1, Ovis aries, UniProt P05979)
AGTR2: Type-2 angiotensin II receptor (AGTR2, Homo sapiens, UniProt P50052)
BCHE: Cholinesterase (BCHE, Equus caballus, UniProt P81908)

SMILES	target	test	setting	inhibition [%]
Nc1ccc(-c2nc3ccccc3s2)c(-c2cccc(O)c2)c1	PTGS1	enzyme activity, inhibitor, absorbance	10 µM	27.7
c1ccc(C(NCCNC(c2ccccc2)c2ccccc2)c2ccccc2)cc1	AGTR2	cell-free assay	10 µM	14
Oc1ccc(-c2ncccc2-c2nc3ccccc3s2)cc1	PTGS1	enzyme activity, inhibitor, absorbance	10 µM	12.5
COc1cc2c(cc1OC)C(=O)N(Cc1n[nH]c3ccccc13)C2	BCHE	enzyme activity, inhibitor, Ellman	1 µM	-2.7
CS(=O)(=O)c1ccc(-c2ncccc2-c2nc3ccccc3s2)cc1	PTGS1	enzyme activity, inhibitor, absorbance	10 µM	21.5
C#Cc1n[nH]c2c(-c3cn(C(C)c4ccccn4)c(=O)[nH]c3=O)cc(F)cc12 (stereo not drawn)	Activin receptor type-1B (ACVR1B, Homo sapiens, UniProt P36896)	enzyme activity, inhibitor	1 µM	3.8
COc1cc2c(cc1OC)C(=O)N(Cc1cccnc1)C2	BCHE	enzyme activity, inhibitor, Ellman	1 µM	-12.2
Cc1ccc(-c2nc3ccccc3s2)c(-c2ccc(S(N)(=O)=O)cc2)c1	PTGS1	enzyme activity, inhibitor, absorbance	10 µM	9.6
COc1ccc(S(=O)(=O)N2CCCCC2)cc1C	AGTR2	ligand displacement, radioligand	10 µM	< 30
CS(=O)(=O)c1ccc(-c2ncc(Cl)cc2-c2nc3ccccc3s2)cc1	PTGS1	enzyme activity, inhibitor, absorbance	10 µM	0
COc1cc2c(cc1OC)C(=O)N(Cc1ccncc1)C2	BCHE	enzyme activity, inhibitor, Ellman	1 µM	-0.7
Cn1cc(-c2cccc(N3CCc4c(sc5c4CC(C)(C)C5)C3=O)c2CO)cc(Nc2ccncn2)c1=O	SRSF protein kinase 2 (SRPK2, Homo sapiens, UniProt P78362)	enzyme activity, inhibitor	1 µM	-3
Nc1ccc(-c2ccccc2)c(-c2nc3ccccc3s2)c1	PTGS1	enzyme activity, inhibitor, absorbance	10 µM	59.1
COc1cc2c(cc1OC)C(=O)N(CC1CCN(Cc3ccc(F)nc3)CC1)C2	BCHE	enzyme activity, inhibitor, Ellman	1 µM	-4.8
COCc1c(-c2cc3cc(C)cc(OC)c3s2)c2c(N)ncnn2c1CN1CCNC(=O)C1	AGTR2	ligand displacement, radioligand	10 µM	9
COc1cc2c(cc1OC)C(=O)N(Cc1ccc(F)nc1)C2	BCHE	enzyme activity, inhibitor, Ellman	1 µM	-6.8
Cn1cc(-c2cc(F)cc(N3CCn4c(cc5c4CCCC5)C3=O)c2CO)cc(Nc2ccc(N3CCN(C4COC4)CC3)cn2)c1=O	Serine/threonine-protein kinase MRCK alpha (CDC42BPA, Homo sapiens, UniProt Q5VT25)	enzyme activity, inhibitor	0.1 µM	2
COc1cc2c(cc1OC)C(=O)N(CC1CCN(Cc3cccc(C)n3)CC1)C2	BCHE	enzyme activity, inhibitor, Ellman	1 µM	3.4
COc1ccc(-c2ccc(N)cc2-c2nc3ccccc3s2)cc1	PTGS1	enzyme activity, inhibitor, absorbance	10 µM	65.4
COc1cc2c(cc1OC)C(=O)N(Cc1nccc3ccccc13)C2	BCHE	enzyme activity, inhibitor, Ellman	1 µM	2
CC(C)N1CCC[C@H]1CNC(=O)c1cn(C2CCCC2)c(=O)c2c1c1ccccc1n2C	Androgen receptor (Ar, Rattus norvegicus, UniProt P15207)	ligand displacement, radioligand	10 µM	11
